SIAE inh – human SIAE inhibition, primary screen | inhibition, % at 9.66 µM | SIAE FP-Rh probe binding, fluorescence polarization | AID 1053197 | 370,000 compounds, 0.69% hits;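 active = inhibition above a cutoff: mean of compounds within the control limits plus 3 SD of those, cut at about 17% in these data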;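 also: 0% = plate median of compound wells and 100% = probe without SIAE protein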
PRMT1 FP inh – blocks human protein arginine methyltransferase 1 | recombinant PRMT1, activity-based probe fluorescence polarization | inhibition, % at 2.79 µM | 370,000 compounds, 1.3% hits;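 active = inhibition above about 21% made by adding two undisclosed values, limit read from the data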
RBBP9 inhibitor – inhibitors of human serine hydrolase RBBP9 | O75884 | recombinant RBBP9, FP-Rh probe fluorescence polarization | inhibition, % at 7.94 µM | 220,000 compounds, 0.2% hits | AID 1515;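 active = inhibition above the campaign mean of all tested compounds plus 3 SD, cut at about 14% in these data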;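 also: plate controls were DMSO wells with RBBP9 for no effect and wells lacking RBBP9 protein for full effect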
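System: RBBP9 protein / Buffer or medium: Tris/NaCl buffer pH 8.0 with 0.1% Pluronic / Probe or stimulus: Serine-hydrolase probe FP-Rh, 375 nM pre-mixing / Dosing: 7.94 µM single dose, 0.794% DMSO / Times: enzyme-compound preincubation 30 min, then probe labeling 45 min, 25 °C / Technique: fluorescence polarization (mP), excitation 525 nm, emission 598 nm / Replication: singlicate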
GSTO1 counter – GSTO1 inhibition, counter-screen for RBBP9 inhibitors | P78417 | recombinant GSTO1, activity-based probe fluorescence polarization | inhibition, % at 5.96 µM | 300,000 compounds, 1.1% hits;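 active = inhibition above the campaign mean inhibition plus 3 SD, cut at about 35% in these data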;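 also: 0% = GSTO1-1 with DMSO and 100% = wells lacking GSTO1-1 enzyme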
PAD4 inh – inhibitors of human PAD4; inhibition, % at 6.36 µM; AID 485272; 330,000 compounds, 0.41% hits; recombinant PAD4, RCA probe fluorescence polarization;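 active = percent inhibition above a cutoff equal to the mean of all tested compounds plus 3 SD, cut at about 15% in these data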;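 also: 0% = PAD4 with RCA probe and DMSO and 100% = probe without PAD4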
Target sequence (Q9UM07 whole entry, looked up): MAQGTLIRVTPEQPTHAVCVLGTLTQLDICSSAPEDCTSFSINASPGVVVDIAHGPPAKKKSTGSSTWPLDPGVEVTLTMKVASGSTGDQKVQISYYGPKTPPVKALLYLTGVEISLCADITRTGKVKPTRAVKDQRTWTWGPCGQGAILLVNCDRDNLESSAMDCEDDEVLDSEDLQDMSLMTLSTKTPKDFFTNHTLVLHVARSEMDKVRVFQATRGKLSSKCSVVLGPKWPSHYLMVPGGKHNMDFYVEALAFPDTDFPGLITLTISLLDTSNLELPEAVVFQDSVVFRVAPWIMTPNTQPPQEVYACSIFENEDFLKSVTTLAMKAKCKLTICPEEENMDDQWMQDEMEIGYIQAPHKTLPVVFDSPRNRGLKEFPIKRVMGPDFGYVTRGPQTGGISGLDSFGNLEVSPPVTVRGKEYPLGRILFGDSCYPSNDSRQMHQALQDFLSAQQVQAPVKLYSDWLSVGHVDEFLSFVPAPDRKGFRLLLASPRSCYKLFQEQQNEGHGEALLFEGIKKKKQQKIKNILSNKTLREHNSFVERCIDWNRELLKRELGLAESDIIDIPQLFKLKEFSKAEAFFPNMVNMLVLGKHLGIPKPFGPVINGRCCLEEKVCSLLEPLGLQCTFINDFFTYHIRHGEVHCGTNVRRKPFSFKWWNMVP
GSTO1 confirm – confirmation of human GSTO1 inhibitors | shares compounds with GSTO1 counter | recombinant GSTO1, probe fluorescence polarization | inhibition, % at 5.96 µM | 2,400 compounds, 54% hits | AID 2176;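 active = inhibition above the primary screen's cutoff, its mean inhibition plus 3 SD, cut at about 35% in these data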;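 also: loss of polarization as inhibitors block binding of rhodamine sulfonate ester activity probe; 0% = GSTO1 with DMSO and 100% = wells lacking GSTO1 enzyme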
PAD4 confirm – PAD4 (human) inhibition, confirmed; shares compounds with PAD4 inh; recombinant PAD4, RCA probe fluorescence polarization; inhibition, % at 6.36 µM; 1,200 compounds, 28% hits; AID 488796;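 active = mean inhibition across replicates above the hit cutoff set by the earlier primary screen, cut at about 15% in these data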;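 also: inhibitors block active-site labeling by the probe so polarization falls; 0% = PAD4 with probe and DMSO and 100% = probe without PAD4 enzyme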
SIAE confirm – confirmation of human SIAE inhibitors | inhibition, % at 9.66 µM | SIAE FP-Rh activity-based probe, fluorescence polarization | AID 1117263 | shares compounds with SIAE inh | 2,300 compounds, 13% hits;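 active = mean inhibition of the replicates above the hit cutoff set in the primary screen, cut at about 17% in these data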;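 also: 0% = SIAE with DMSO and probe and 100% = probe without SIAE; inhibitors lower polarization as more probe stays unbound to SIAE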
Numbers without * were called inactive; · = no result shown; + = active, no number; ! = not confirmed by another sample. Shown are actives, neighbours in structure and some others; about 2.7% of the full set was active somewhere.

SMILES	SIAE inh	PRMT1 FP inh	RBBP9 inhibitor	GSTO1 counter	PAD4 inh	PAD4 confirm	others
CCOc1cc2c(cc1/C=C/c1noc(C)c1[N+](=O)[O-])OC(C)C2 (centres undefined)	-2	3	·	-3	9	·
CS(=O)(=O)N1N=C(c2cccs2)CC1c1ccccc1 (centres undefined)	-2	-4	0	1	30*	2
Oc1c(Br)cc(Br)cc1C=Nc1cccc2ncccc12	22*	3	·	73*	37*	-10	GSTO1 confirm=6;SIAE confirm=-3
Cc1cccc(NC(=O)C(CC(C)C)NC(=O)C2CCC(C)CC2)n1 (centres undefined)	-9	4	-1	4	20*	2
O=C(COC(=O)c1ccc([N+](=O)[O-])s1)Nc1ccc(F)cc1	-2	0	·	·	-1	·
O=C(NNc1nc2ccccc2s1)Nc1ccc(F)cc1	13	-2	6	1	-2	·
Nc1ccc(O)c2c1C(=O)c1ccccc1C2=O	55*	17	11	49*	49*	41*	GSTO1 confirm=37*;SIAE confirm=54*
CC(C)C(=O)N(c1ccc2oc(=O)sc2c1)S(=O)(=O)c1ccccc1	-31	48*	-5	18	24*	3
O=C(OCC(=O)N1CCCCC1)c1cc2ccccc2cc1O	-2	2	-5	3	-6	·
Cc1ccc(N=Cc2cccc(O)c2O)c(C)c1	20*	20	8	85*	8	·	GSTO1 confirm=3;SIAE confirm=8
CN(C)C1=NCCN1CCCC1CCCCC1	1	0	·	0	-8	·
COc1ccc(-n2nc3ccc(N)cc3n2)cc1Cl	72*	10	·	53*	-4	·	GSTO1 confirm=49*;SIAE confirm=0
Nc1ccccc1C(=O)NCCCN1CCOCC1	-2	-5	·	3	-2	·
Cc1ccc(-n2c(O)c(/C=N/Nc3ccc(S(=O)(=O)N4CCOCC4)cc3[N+](=O)[O-])c3ccccc3c2=O)c(C)c1	21*	2	-8	38*	-6	·	GSTO1 confirm=62*;SIAE confirm=0
COC(=O)C1=C(O)/C(=C\c2ccc(CNC(=O)C(=O)Nc3ccc(C)cc3)o2)N=C1C	4	20	1	25	-1	·
COc1ccc(C)cc1NC(=O)CN1CCN(CC(=O)Nc2ccccc2F)CC1	3	-2	-9	5	-1	·
CC(=O)O[C@H]1CC[C@@]2(C)[C@@H](CC[C@H]3[C@@H]4CC[C@H](C(C)O)[C@@]4(C)CC(=O)[C@@H]32)C1 (some centres undefined)	1	-1	·	3	1	·
CC1CCCC(C)N1C(=O)CSc1nc(N)c(-c2ccccc2)c(=O)[nH]1 (centres undefined)	-9	1	-4	6	-3	·
CN(CC(=O)NCc1ccco1)S(=O)(=O)c1ccc(F)cc1	0	1	·	2	-2	·
CN(C)c1ccc(N/C=C/C(=O)C(C)(C)C)cc1	17*	9	4	83*	18*	-9	GSTO1 confirm=13;SIAE confirm=-3
Cc1ccc(N(C)S(=O)(=O)c2ccc(C)cc2)cc1	-2	1	-2	4	-1	·
CCO/C(=C/c1sc2ccc(OC)cc2[n+]1CCCS(=O)(=O)[O-])CC	0	77*	0	-5	19*	5
Cc1cccc(-c2nc(S(=O)(=O)c3ccc(F)cc3)c(NCCCN3CCOCC3)o2)c1	-1	1	·	2	1	·
COc1ccc(OC)c(C2C(C#N)=C(N)Oc3c2c(C)nn3-c2ccc(C)cc2)c1 (centres undefined)	6	-1	-3	35*	54*	5
O=C(CSc1ccccn1)N1CCN(c2ccccc2)CC1	·	·	-3	-5	-2	·
SMILES	SIAE inh	PRMT1 FP inh	RBBP9 inhibitor	GSTO1 counter	PAD4 inh	PAD4 confirm	others
Cc1ccc(NS(=O)(=O)c2cccc(C(=O)N3CCN(c4ncccn4)CC3)c2)cc1	4	-1	·	·	36*	3
O=[N+]([O-])c1ccc(OCC(O)CNC2CCCC2)cc1 (centres undefined)	-7	5	-14	-5	-2	·
Oc1ccccc1CNc1cnc2ccccc2c1	13	10	0	8	-3	·
CC(C)CC(NC(=O)C1CCC(C)CC1)C(=O)NCc1ccco1 (centres undefined)	-6	0	-13	5	-3	·
COc1ccc(CC2=CC(=O)c3ccccc3C2=O)cc1	18*	79*	·	67*	-10	·	GSTO1 confirm=15;SIAE confirm=6
CCOC(=O)CSc1nc2c(c(=O)[nH]c(=O)n2C)n1CCc1ccccc1	-5	0	-6	3	1	·
O=C(NNC(=S)Nc1ccccc1)c1cc(Br)ccc1Cl	0	-4	·	4	0	·
COc1ccc2nc(-c3ccco3)c(-c3ccco3)nc2c1	23*	63*	6	72*	2	·	GSTO1 confirm=41*;SIAE confirm=4
Oc1ccc(N=Cc2ccc(OCc3ccccc3)cc2)cc1	45*	36*	1	86*	6	·	GSTO1 confirm=7;SIAE confirm=4
Cc1cc(C)n2cc(CSCc3ccco3)nc2n1	14	3	1	8	-3	·
c1cc2c3c(cccc3c1)NC1(CCCCCC1)N2	19*	2	-4	53*	0	·	GSTO1 confirm=21;SIAE confirm=2
COc1ccc(-n2nnnc2/C=C\Nc2ccccc2C(=O)c2ccccc2)cc1	-12	-2	-19	-12	-8	·
COc1cccc(N2C(=O)CC(Nc3ccc(N4CCOCC4)cc3)C2=O)c1 (centres undefined)	·	·	-4	7	31*	2
Cc1cc(=O)oc2c3c(cc(OCC(=O)NC(Cc4ccc(Cl)cc4)C(=O)O)c12)OC(C)(C)CC3 (centres undefined)	-3	-1	·	-17	2	·
NC(=O)Cc1ncc(C(F)(F)F)cc1Cl	-3	0	4	6	-5	·
O=S(=O)(Cc1ccccc1)c1ccccc1-c1nnc(-c2ccccc2)o1	-3	1	-4	-14	-1	·
CC(C)C1OC2(C)OC(=N)C1(C#N)C(C#N)(C#N)C2c1ccccc1 (centres undefined)	22*	25*	4	11	19*	16*	SIAE confirm=10
N#C/C(=C\c1ccc(O)c(O)c1)C(=O)Nc1cccc2ncccc12	29*	10	·	56*	-12	·	GSTO1 confirm=29;SIAE confirm=0
CC(NC(=O)Nc1ccc(O)cc1)(C(F)(F)F)C(F)(F)F	26*	14	10	44*	64*	-1	GSTO1 confirm=2;SIAE confirm=-3
COC(=O)c1ccc(CC(=O)c2c(C)cc(O)cc2O)o1	24*	24*	3	43*	-12	·	GSTO1 confirm=12;SIAE confirm=5
CC1=CC(C)(C)N2C(=O)C(=Nc3ccc(O)cc3)c3cccc1c32	22*	20	5	97*	26*	2	GSTO1 confirm=17;SIAE confirm=7
Oc1ccc(NC(=S)Nc2ccccc2)cc1	8	8	-4	8	21*!	2
CCOC(=O)CC1=NS(=O)(=O)c2ccccc2N1	2	3	-2	4	-8	·
O=C(O)/C=C\C(=O)Nc1ccc(N2CCN(c3cccc(Cl)c3)CC2)cc1	26*	6	-3	45*	3	·	GSTO1 confirm=7;SIAE confirm=1
